Data on 5 compounds can be found in ChEMBL document CHEMBL4229530, “5-Adamantan thiadiazole-based thiazolidinones as antimicrobial agents. Design, synthesis, molecular docking and evaluation” (2018).

One assay has as its system Listeria monocytogenes. The experiment in a line: Antibacterial activity against Listeria monocytogenes NCTC 7973 after 24 hrs by INT dye based microdilution assay. In kind it is functional. The following applies: NCTC 7973, 24 h. In outline: (§1)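 Broth microdilution in tryptic soy broth: overnight bacterial culture adjusted to 1×10^5 CFU/mL, 1.0×10^4 CFU per well; compounds dissolved in 5% DMSO, tested at 0.001-1.0 mg/ml; 24 h at 37°C. Streptomycin and ampicillin as positive controls, 5% DMSO as negative control; duplicate, repeated three times.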

Another assay deals with Talaromyces funiculosus. Put plainly: Antifungal activity against Penicillium funiculosum ATCC 36839 after 72 hrs by serial dilution assay. The following applies: ATCC 36839, 72 h. The class given is functional. A digest of the protocol:
(§2)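 Modified microdilution: fungal spores washed off malt agar with sterile 0.85% saline plus 0.1% Tween 80, adjusted to about 1.0×10^5 per 100 µL well. Compounds in 5% DMSO (0.001-1.0 mg/ml) in malt broth; 72 h at 28°C on rotary shaker (160 rpm). MIC is lowest concentration without visible growth under binocular microscope. Bifonazole and ketoconazole controls (1-3500 µg/mL); three independent experiments in duplicate.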

Assay [1] has as its system Staphylococcus aureus. The experiment in a line: Antibacterial activity against Staphylococcus aureus ATCC 6538 after 24 hrs by INT dye based microdilution assay. In kind it is functional. The following applies: ATCC 6538, 24 h. In outline:
as §1
A general note: In broth dilution the organism is exposed to a series of concentrations in liquid medium.

A further assay concerns Aspergillus ochraceus. The experiment in a line: Antifungal activity against Aspergillus ochraceus ATCC 12066 after 72 hrs by serial dilution assay. In kind it is functional. The note with it: ATCC 12066, 72 h. A digest of the protocol:
as §2

The test system of another assay is Aspergillus versicolor. The experiment in a line: Antifungal activity against Aspergillus versicolor ATCC 11730 after 72 hrs by serial dilution assay. The class given is functional. The following applies: ATCC 11730, 72 h. A digest of the protocol: as §2
In assay [2] the test system is Escherichia coli. Put plainly: Antibacterial activity against Escherichia coli ATCC 35210 after 24 hrs by INT dye based microdilution assay. The class given is functional. The following applies: ATCC 35210, 24 h. In outline:
as §1

For assay [3], the system named is Pseudomonas aeruginosa. The experiment in a line: Antibacterial activity against drug-resistant Pseudomonas aeruginosa after 24 hrs by INT dye based microdilution assay. In kind it is functional. A digest of the protocol:
(§3)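 Broth microdilution in tryptic soy broth. Overnight culture adjusted to 1×10^5 CFU/mL, giving 1.0×10^4 CFU per well. Compounds dissolved in 5% DMSO and tested at 0.001-1.0 mg/ml. Plates incubated 24 h at 37°C. INT (0.2 mg/mL) then added, with 30 min at 37°C. Duplicate, repeated three times.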

The test system of a further assay is Salmonella typhimurium. The experiment in a line: Antibacterial activity against Salmonella typhimurium ATCC 13311 after 24 hrs by INT dye based microdilution assay. In kind it is functional, Salmonella enterica subsp. enterica serovar Typhimurium. The note with it: Salmonella enterica, ATCC 13311, 24 h. A digest of the protocol: as §1
For a further assay, the system named is Aspergillus niger. Put plainly: Antifungal activity against Aspergillus niger ATCC 6275 after 72 hrs by serial dilution assay. In kind it is functional. The note with it: ATCC 6275, 72 h. A digest of the protocol:
as §2

In another assay the test system is Enterobacter cloacae. The experiment in a line: Antibacterial activity against Enterobacter cloacae after 24 hrs by INT dye based microdilution assay. The class given is functional. In outline:
as §1

Another assay relates to Micrococcus flavus. The experiment in a line: Antibacterial activity against Micrococcus flavus ATCC 10240 after 24 hrs by INT dye based microdilution assay. The class given is functional. The note with it: ATCC 10240, 24 h. A digest of the protocol: as §1
Assay [4] has as its system Pseudomonas aeruginosa. Put plainly: Antibacterial activity against Pseudomonas aeruginosa ATCC 27853 after 24 hrs by INT dye based microdilution assay. In kind it is functional. The following applies: ATCC 27853, 24 h. A digest of the protocol: as §1
Another assay has as its system Penicillium ochrochloron. The experiment in a line: Antifungal activity against Penicillium ochrochloron ATCC 9112 after 72 hrs by serial dilution assay. The note with it: ATCC 9112, 72 h. In kind it is functional. A digest of the protocol:
as §2

Assay [5] relates to Staphylococcus aureus. The experiment in a line: Antibacterial activity against methicillin-resistant Staphylococcus aureus after 24 hrs by INT dye based microdilution assay. The class given is functional. A digest of the protocol: as §3
The subject of the next assay is Trichoderma viride. Put plainly: Antifungal activity against Trichoderma viride IAM 5061 after 72 hrs by serial dilution assay. The class given is functional. The following applies: IAM 5061, 72 h. A digest of the protocol: as §2
Assay [6] relates to Escherichia coli. Put plainly: Antibacterial activity against drug-resistant Escherichia coli after 24 hrs by INT dye based microdilution assay. In kind it is functional. In outline: as §3
Another assay relates to Penicillium verrucosum. The experiment in a line: Antifungal activity against Penicillium cyclopium var verucosum after 72 hrs by serial dilution assay. The class given is functional. In outline:
as §2

A further assay relates to Aspergillus fumigatus. The experiment in a line: Antifungal activity against Aspergillus fumigatus isolate 1022 after 72 hrs by serial dilution assay. The class given is functional. The following applies: isolate 1022, 72 h. A digest of the protocol:
as §2

In the next assay the test system is Bacillus cereus. The experiment in a line: Antibacterial activity against Bacillus cereus after 24 hrs by INT dye based microdilution assay. In kind it is functional. A digest of the protocol: as §1

Converted amounts (≈) assume the structure as drawn.

One may read the MIC as the smallest concentration in the dilution series that meets the test's criterion for growth inhibition. Turning to `O=C1N/C(=N\c2nnc(C34CC5CC(CC(C5)C3)C4)s2)S/C1=C/c1ccc([N+](=O)[O-])cc1`, the MIC with Listeria monocytogenes was 33 µM (≈ 15.4 µg/mL); against Talaromyces funiculosus, 12.3 µM (≈ 5.75 µg/mL); in the assay on Staphylococcus aureus [1], 0.0165 µM (≈ 0.00772 µg/mL); with Aspergillus ochraceus, 12.3 µM (≈ 5.75 µg/mL); in the assay on Aspergillus versicolor, 8 µM (≈ 3.74 µg/mL); in the assay on Escherichia coli [2] it was 0.022 µM (≈ 0.0103 µg/mL). For the same compound, the MIC against Pseudomonas aeruginosa [3] was 8 µM (≈ 3.74 µg/mL); with Salmonella typhimurium it was 16.5 µM (≈ 7.72 µg/mL); with Aspergillus niger it was 16.5 µM (≈ 7.72 µg/mL); against Enterobacter cloacae, 18 µM (≈ 8.42 µg/mL); against Micrococcus flavus, 22 µM (≈ 10.3 µg/mL); in the assay on Pseudomonas aeruginosa [4], 22 µM (≈ 10.3 µg/mL). The MIC with Penicillium ochrochloron amounted to 8 µM (≈ 3.74 µg/mL); in the assay with Staphylococcus aureus [5] it was 0.008 µM (≈ 0.00374 µg/mL); against Trichoderma viride, 6 µM (≈ 2.81 µg/mL); against Escherichia coli [6], 0.006 µM (≈ 0.00281 µg/mL); with Penicillium verrucosum, 0.0165 µM (≈ 0.00772 µg/mL); in the assay on Aspergillus fumigatus, 8 µM (≈ 3.74 µg/mL). The compound also had an MIC in the assay with Bacillus cereus of 16.5 µM (≈ 7.72 µg/mL).

Take `O=C1N/C(=N\c2nnc(C34CC5CC(CC(C5)C3)C4)s2)S/C1=C/c1c(F)cccc1F`: the MIC with Listeria monocytogenes amounted to 21.8 µM (≈ 10 µg/mL); against Talaromyces funiculosus, 393 µM (≈ 180 µg/mL); in the assay on Staphylococcus aureus [1], 0.0436 µM (≈ 0.02 µg/mL); with Aspergillus ochraceus, 393 µM (≈ 180 µg/mL); with Aspergillus versicolor, 393 µM (≈ 180 µg/mL); against Escherichia coli [2], 0.0436 µM (≈ 0.02 µg/mL). The MIC amounted to 393 µM (≈ 180 µg/mL) with Pseudomonas aeruginosa [3]; 43.6 µM (≈ 20 µg/mL) against Salmonella typhimurium; 393 µM (≈ 180 µg/mL) against Aspergillus niger; 21.8 µM (≈ 10 µg/mL) against Enterobacter cloacae; 43.6 µM (≈ 20 µg/mL) with Micrococcus flavus; 43.6 µM (≈ 20 µg/mL) in the assay on Pseudomonas aeruginosa [4]. Also, the MIC in the assay on Penicillium ochrochloron is 393 µM (≈ 180 µg/mL); with Staphylococcus aureus [5], 0.393 µM (≈ 0.18 µg/mL); with Trichoderma viride it was 393 µM (≈ 180 µg/mL); in the assay on Escherichia coli [6], 0.393 µM (≈ 0.18 µg/mL); against Penicillium verrucosum it was 0.393 µM (≈ 0.18 µg/mL); against Aspergillus fumigatus, 393 µM (≈ 180 µg/mL). In the assay on Bacillus cereus, this compound yielded an MIC of 43.6 µM (≈ 20 µg/mL).

On to `CN(C)c1ccc(/C=C2/S/C(=N/c3nnc(C45CC6CC(CC(C6)C4)C5)s3)NC2=O)cc1`, for which the MIC against Listeria monocytogenes was determined as 69.5 µM (≈ 32.4 µg/mL); against Talaromyces funiculosus, 150 µM (≈ 69.8 µg/mL); against Staphylococcus aureus [1] it was 0.139 µM (≈ 0.0648 µg/mL); in the assay with Aspergillus ochraceus it was 150 µM (≈ 69.8 µg/mL); against Aspergillus versicolor, 150 µM (≈ 69.8 µg/mL); against Escherichia coli [2], 0.139 µM (≈ 0.0648 µg/mL). The MIC in the assay on Pseudomonas aeruginosa [3] is 150 µM (≈ 70.1 µg/mL); with Salmonella typhimurium, 69.5 µM (≈ 32.4 µg/mL); against Aspergillus niger it was 150 µM (≈ 69.8 µg/mL); in the assay with Enterobacter cloacae, 139 µM (≈ 64.8 µg/mL); in the assay on Micrococcus flavus, 139 µM (≈ 64.8 µg/mL); in the assay with Pseudomonas aeruginosa [4] it was 69.5 µM (≈ 32.4 µg/mL). Further, the MIC is 150 µM (≈ 69.8 µg/mL) against Penicillium ochrochloron; 0.15 µM (≈ 0.0701 µg/mL) against Staphylococcus aureus [5]; 301 µM (≈ 140 µg/mL) in the assay with Trichoderma viride; 0.0751 µM (≈ 0.035 µg/mL) with Escherichia coli [6]; 0.301 µM (≈ 0.14 µg/mL) in the assay with Penicillium verrucosum; 301 µM (≈ 140 µg/mL) in the assay with Aspergillus fumigatus. The compound also yielded an MIC against Bacillus cereus of 139 µM (≈ 64.8 µg/mL).

Consider `O=C1N/C(=N\c2nnc(C34CC5CC(CC(C5)C3)C4)s2)S/C1=C/c1ccccc1[N+](=O)[O-]`, for which the MIC came out at 32.2 µM (≈ 15.1 µg/mL) against Listeria monocytogenes; 482 µM (≈ 225 µg/mL) with Talaromyces funiculosus; 0.0322 µM (≈ 0.0151 µg/mL) with Staphylococcus aureus [1]; 321 µM (≈ 150 µg/mL) against Aspergillus ochraceus; 321 µM (≈ 150 µg/mL) against Aspergillus versicolor; 0.0322 µM (≈ 0.0151 µg/mL) with Escherichia coli [2]. The MIC with Pseudomonas aeruginosa [3] is 175 µM (≈ 81.8 µg/mL); against Salmonella typhimurium, 32.2 µM (≈ 15.1 µg/mL); in the assay on Aspergillus niger, 482 µM (≈ 225 µg/mL); against Enterobacter cloacae, 32.2 µM (≈ 15.1 µg/mL); with Micrococcus flavus, 32.2 µM (≈ 15.1 µg/mL); against Pseudomonas aeruginosa [4] it was 32.2 µM (≈ 15.1 µg/mL). The MIC against Penicillium ochrochloron is 321 µM (≈ 150 µg/mL); in the assay on Staphylococcus aureus [5] it was 0.175 µM (≈ 0.0818 µg/mL); against Trichoderma viride it was 321 µM (≈ 150 µg/mL); against Escherichia coli [6], 0.175 µM (≈ 0.0818 µg/mL); with Penicillium verrucosum, 0.321 µM (≈ 0.15 µg/mL); with Aspergillus fumigatus it was 321 µM (≈ 150 µg/mL). Also, in the assay with Bacillus cereus, 32.2 µM (≈ 15.1 µg/mL) was the least that counted as inhibitory (MIC).

With `O=C1N/C(=N\c2nnc(C34CC5CC(CC(C5)C3)C4)s2)S/C1=C/c1ccc(Cl)cc1Cl`, the MIC against Listeria monocytogenes is 163 µM (≈ 80.1 µg/mL); against Talaromyces funiculosus it was 163 µM (≈ 80.1 µg/mL); against Staphylococcus aureus [1], 0.0203 µM (≈ 0.00998 µg/mL); in the assay with Aspergillus ochraceus it was 81.4 µM (≈ 40 µg/mL); in the assay on Aspergillus versicolor, 163 µM (≈ 80.1 µg/mL); in the assay with Escherichia coli [2], 0.163 µM (≈ 0.0801 µg/mL). Also, the MIC in the assay on Pseudomonas aeruginosa [3] is 163 µM (≈ 80 µg/mL); in the assay with Salmonella typhimurium, 81.5 µM (≈ 40.1 µg/mL); with Aspergillus niger it was 81.4 µM (≈ 40 µg/mL); against Enterobacter cloacae, 163 µM (≈ 80.1 µg/mL); with Micrococcus flavus it was 163 µM (≈ 80.1 µg/mL); in the assay on Pseudomonas aeruginosa [4] it was 163 µM (≈ 80.1 µg/mL). In addition, the MIC turned out to be 163 µM (≈ 80.1 µg/mL) against Penicillium ochrochloron; 0.0814 µM (≈ 0.04 µg/mL) in the assay on Staphylococcus aureus [5]; 81.4 µM (≈ 40 µg/mL) with Trichoderma viride; 0.0203 µM (≈ 0.00998 µg/mL) against Escherichia coli [6]; 0.0814 µM (≈ 0.04 µg/mL) in the assay with Penicillium verrucosum; 81.4 µM (≈ 40 µg/mL) against Aspergillus fumigatus. The compound further came in with an MIC against Bacillus cereus of 163 µM (≈ 80.1 µg/mL).
